Assay results from ChEMBL document CHEMBL4689842, “EUbOPEN Chemogenomics Library wave 1” (2021).

Tested on: U2OS
Assay: Multiplex assay against U2OS
Assay type: toxicity, cell-based
Settings: human
Summary of the method: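 Tubulin, mitochondrial-mass and membrane-permeability phenotypes are per cents of healthy-nucleus cells. Cells were gated by CellPathfinder machine learning into Hoechst high-intensity objects or normal cells, normal cells into healthy, pyknosed or fragmented nuclei, and pyknosed cells into mitotic or apoptotic. Before that, live cells stained at seeding with Hoechst33342, BioTracker Green Microtubule Cytoskeleton Dye, MitoTracker Red and Annexin V Alexa Fluor 680 were imaged on a CQ1 microscope at 37°C and 5% CO2 after compound addition.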

[1] = 12 h, 1 µM, compound concentration 1 uM, replicate 1
[2] = 12 h, 1 µM, compound concentration 1 uM, replicate 2
[3] = 12 h, 10 µM, compound concentration 10 uM, replicate 1
[4] = 12 h, 10 µM, compound concentration 10 uM, replicate 2
[5] = 24 h, 1 µM, compound concentration 1 uM, replicate 1
[6] = 24 h, 1 µM, compound concentration 1 uM, replicate 2
[7] = 24 h, 10 µM, compound concentration 10 uM, replicate 1
[8] = 24 h, 10 µM, compound concentration 10 uM, replicate 2
[9] = 48 h, 1 µM, compound concentration 1 uM, replicate 1
[10] = 48 h, 1 µM, compound concentration 1 uM, replicate 2
[11] = 48 h, 10 µM, compound concentration 10 uM, replicate 1
[12] = 48 h, 10 µM, compound concentration 10 uM, replicate 2

Cl.O=C(O)c1cc(-c2ccc(C3CCNCC3)cc2)c2ccc(-c3ccc(C(F)(F)F)cc3)cc2c1 was tested, and the “Population Apoptotic (%)” value [1] was 25%, the “Population Fragmented Nuclei (%)” value [1] was 16% and the “Population Healthy Nuclei (%)” value [1] was 67%. For the same compound, the “Population Hoechst High Intensity Objects (%)” value [1] was 7%, the “Population Membrane Permeable-Phenotype (%)” value [1] was 8% and the “Population Mitochondria Different-Phenotype (%)” value [1] was 9%. The “Population Mitotic Cells (%)” value [1] was 74%, the “Population Normal (%)” value [1] was 92% and the “Population Pyknosed Nuclei (%)” value [1] was 16%. The “Population Tubulin-Different-Phenotype (%)” value [1] was 15%, the “Total Cell Count” value [1] was 201 and the “Population Apoptotic (%)” value [2] was 50%. The “Population Fragmented Nuclei (%)” value [2] was 11%, the “Population Healthy Nuclei (%)” value [2] was 83% and the “Population Hoechst High Intensity Objects (%)” value [2] was 5%. The “Population Membrane Permeable-Phenotype (%)” value [2] was 3%, the “Population Mitochondria Different-Phenotype (%)” value [2] was 16% and the “Population Mitotic Cells (%)” value [2] was 50%. For the same compound, the “Population Normal (%)” value [2] was 94%, the “Population Pyknosed Nuclei (%)” value [2] was 5% and the “Population Tubulin-Different-Phenotype (%)” value [2] was 36%. The “Total Cell Count” value [2] was 60, the “Population Apoptotic (%)” value [3] was 41% and the “Population Healthy Nuclei (%)” value [3] was 74%. The “Population Hoechst High Intensity Objects (%)” value [3] was 2%, the “Population Membrane Permeable-Phenotype (%)” value [3] was 5% and the “Population Mitochondria Different-Phenotype (%)” value [3] was 17%. For the same compound, the “Population Mitotic Cells (%)” value [3] was 58%, the “Population Normal (%)” value [3] was 97% and the “Population Pyknosed Nuclei (%)” value [3] was 11%. For the same compound, the “Population Tubulin-Different-Phenotype (%)” value [3] was 14%, the “Total Cell Count” value [3] was 181 and the “Population Apoptotic (%)” value [4] was 60%. The “Population Fragmented Nuclei (%)” value [4] was 14%, the “Population Healthy Nuclei (%)” value [4] was 64% and the “Population Hoechst High Intensity Objects (%)” value [4] was 14%. For the same compound, the “Population Membrane Permeable-Phenotype (%)” value [4] was 10%, the “Population Mitochondria Different-Phenotype (%)” value [4] was 13% and the “Population Mitotic Cells (%)” value [4] was 40%. The “Population Normal (%)” value [4] was 85%, the “Population Pyknosed Nuclei (%)” value [4] was 21% and the “Population Tubulin-Different-Phenotype (%)” value [4] was 23%. For the same compound, the “Total Cell Count” value [4] was 38, the “Population Apoptotic (%)” value [5] was 35% and the “Population Healthy Nuclei (%)” value [5] was 81%. For the same compound, the “Population Hoechst High Intensity Objects (%)” value [5] was 7%, the “Population Membrane Permeable-Phenotype (%)” value [5] was 3% and the “Population Mitotic Cells (%)” value [5] was 64%. For the same compound, the “Population Normal (%)” value [5] was 92%, the “Population Pyknosed Nuclei (%)” value [5] was 6% and the “Population Tubulin-Different-Phenotype (%)” value [5] was 12%. The “Total Cell Count” value [5] was 249, the “Population Apoptotic (%)” value [6] was 20% and the “Population Fragmented Nuclei (%)” value [6] was 11%. The “Population Healthy Nuclei (%)” value [6] was 79%, the “Population Hoechst High Intensity Objects (%)” value [6] was 3% and the “Population Membrane Permeable-Phenotype (%)” value [6] was 4%. For the same compound, the “Population Mitochondria Different-Phenotype (%)” value [6] was 9%, the “Population Mitotic Cells (%)” value [6] was 80% and the “Population Normal (%)” value [6] was 96%. For the same compound, the “Population Pyknosed Nuclei (%)” value [6] was 9%, the “Population Tubulin-Different-Phenotype (%)” value [6] was 30% and the “Total Cell Count” value [6] was 62. For the same compound, the “Population Apoptotic (%)” value [7] was 41%, the “Population Fragmented Nuclei (%)” value [7] was 13% and the “Population Healthy Nuclei (%)” value [7] was 72%. For the same compound, the “Population Hoechst High Intensity Objects (%)” value [7] was 4%, the “Population Membrane Permeable-Phenotype (%)” value [7] was 4% and the “Population Mitochondria Different-Phenotype (%)” value [7] was 12%. The “Population Mitotic Cells (%)” value [7] was 58%, the “Population Normal (%)” value [7] was 95% and the “Population Pyknosed Nuclei (%)” value [7] was 13%. For the same compound, the “Population Tubulin-Different-Phenotype (%)” value [7] was 13%, the “Total Cell Count” value [7] was 227 and the “Population Apoptotic (%)” value [8] was 61%. For the same compound, the “Population Fragmented Nuclei (%)” value [8] was 17%, the “Population Healthy Nuclei (%)” value [8] was 61% and the “Population Hoechst High Intensity Objects (%)” value [8] was 8%. For the same compound, the “Population Membrane Permeable-Phenotype (%)” value [8] was 7%, the “Population Mitochondria Different-Phenotype (%)” value [8] was 5% and the “Population Mitotic Cells (%)” value [8] was 38%. For the same compound, the “Population Normal (%)” value [8] was 91%, the “Population Pyknosed Nuclei (%)” value [8] was 20% and the “Population Tubulin-Different-Phenotype (%)” value [8] was 16%. For the same compound, the “Total Cell Count” value [8] was 56, the “Population Apoptotic (%)” value [9] was 17% and the “Population Fragmented Nuclei (%)” value [9] was 9%. For the same compound, the “Population Healthy Nuclei (%)” value [9] was 81%, the “Population Hoechst High Intensity Objects (%)” value [9] was 3% and the “Population Membrane Permeable-Phenotype (%)” value [9] was 1%. The “Population Mitochondria Different-Phenotype (%)” value [9] was 17%, the “Population Mitotic Cells (%)” value [9] was 82% and the “Population Normal (%)” value [9] was 96%. For the same compound, the “Population Pyknosed Nuclei (%)” value [9] was 9%, the “Population Tubulin-Different-Phenotype (%)” value [9] was 12% and the “Total Cell Count” value [9] was 359. For the same compound, the “Population Apoptotic (%)” value [10] was 33%, the “Population Fragmented Nuclei (%)” value [10] was 6% and the “Population Healthy Nuclei (%)” value [10] was 89%. The “Population Hoechst High Intensity Objects (%)” value [10] was 2%, the “Population Membrane Permeable-Phenotype (%)” value [10] was 4% and the “Population Mitochondria Different-Phenotype (%)” value [10] was 11%. The “Population Mitotic Cells (%)” value [10] was 66%, the “Population Normal (%)” value [10] was 97% and the “Population Pyknosed Nuclei (%)” value [10] was 3%. For the same compound, the “Population Tubulin-Different-Phenotype (%)” value [10] was 32%, the “Total Cell Count” value [10] was 95 and the “Population Apoptotic (%)” value [11] was 45%. The “Population Fragmented Nuclei (%)” value [11] was 12%, the “Population Healthy Nuclei (%)” value [11] was 65% and the “Population Hoechst High Intensity Objects (%)” value [11] was 5%. The “Population Membrane Permeable-Phenotype (%)” value [11] was 5%, the “Population Mitochondria Different-Phenotype (%)” value [11] was 7% and the “Population Mitotic Cells (%)” value [11] was 54%. For the same compound, the “Population Normal (%)” value [11] was 94%, the “Population Pyknosed Nuclei (%)” value [11] was 21% and the “Population Tubulin-Different-Phenotype (%)” value [11] was 14%. The “Total Cell Count” value [11] was 332, the “Population Apoptotic (%)” value [12] was 75% and the “Population Fragmented Nuclei (%)” value [12] was 17%. The “Population Healthy Nuclei (%)” value [12] was 66%, the “Population Hoechst High Intensity Objects (%)” value [12] was 10% and the “Population Membrane Permeable-Phenotype (%)” value [12] was 13%. The “Population Mitochondria Different-Phenotype (%)” value [12] was 13%, the “Population Mitotic Cells (%)” value [12] was 25% and the “Population Normal (%)” value [12] was 89%. For the same compound, the “Population Pyknosed Nuclei (%)” value [12] was 16%, the “Population Tubulin-Different-Phenotype (%)” value [12] was 21% and the “Total Cell Count” value [12] was 80.
